Laboratory results from PMC9909794 (ACS Omega, 2023).

What was measured:
[1] = test system: human dermal fibroblasts (HDFs); assay: Cell adhesion assay on peptide-BSA-coated plates, HDFs; type: cell-based; details: peptides conjugated at 0.125 μM and 1 μM; 5 × 10^3 cells/well; 1 h
In short: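 HDFs grown in DMEM with 10% FBS and penicillin/streptomycin, detached with 0.05% trypsin–EDTA, and suspended in 0.1% BSA/DMEM. Plates coated with Mal-BSA (10 μg/mL in water; 30 min, 37 °C), then Cys-PPP-spacer amide peptides in 100 mM HEPES pH 7 for 2 h. After 1 h adhesion, cells fixed and stained with crystal violet. Counts averaged over nine 0.77 mm2 fields; mean ± SE, three independent experiments.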

integrin αvβ3 = details: cited from earlier work
integrin αvβ5 = details: cited from earlier work

Row | Substance | Effect of the X3 amino acid on cell adhesion activity, HDFs [1] | Affinity for integrin αvβ3 relative to linear RGD peptides (integrin αvβ3) | Affinity for integrin αvβ5 relative to linear RGD peptides (integrin αvβ5)
1 | CPPP-RGDNYI | negligible |  | 
2 | CPPP-RGDNYP | negligible |  | 
3 | c(RGDf(NMe)V) [cilengitide] |  | much higher affinity | much higher affinity
